Test system: Fibroblast
Experiment: Multiplex assay against human fibroblast
Type: toxicity, cell-based
In short: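 Live cells were stained at seeding with Hoechst33342, BioTracker Green Microtubule Cytoskeleton Dye, MitoTracker Red and Annexin V Alexa Fluor 680. Following compound addition, they were imaged on a CQ1 microscope at 37°C and 5% CO2 and gated by CellPathfinder machine learning into Hoechst high-intensity objects or normal cells, with normal cells split into healthy, pyknosed or fragmented nuclei and pyknosed cells into mitotic or apoptotic. Tubulin, mitochondrial-mass and membrane-permeability phenotypes are per cents of healthy-nucleus cells.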

[1] = 12 h, 1 µM, compound concentration 1 uM, replicate 1
[2] = 12 h, 1 µM, compound concentration 1 uM, replicate 2
[3] = 12 h, 10 µM, compound concentration 10 uM, replicate 1
[4] = 12 h, 10 µM, compound concentration 10 uM, replicate 2
[5] = 24 h, 1 µM, compound concentration 1 uM, replicate 1
[6] = 24 h, 1 µM, compound concentration 1 uM, replicate 2
[7] = 24 h, 10 µM, compound concentration 10 uM, replicate 1
[8] = 24 h, 10 µM, compound concentration 10 uM, replicate 2
[9] = 48 h, 1 µM, compound concentration 1 uM, replicate 1
[10] = 48 h, 1 µM, compound concentration 1 uM, replicate 2
[11] = 48 h, 10 µM, compound concentration 10 uM, replicate 1
[12] = 48 h, 10 µM, compound concentration 10 uM, replicate 2

## CCC(=O)OCC(=O)[C@@]1(OC(=O)CC)[C@@H](C)C[C@H]2[C@@H]3CCC4=CC(=O)C=C[C@]4(C)[C@@]3(Cl)[C@@H](O)C[C@@]21C [BECLOMETHASONE DIPROPIONATE]
[1]
  Population Apoptotic (%): 38%
  Population Fragmented Nuclei (%): 13%
  Population Healthy Nuclei (%): 73%
  Population Hoechst High Intensity Objects (%): 3%
  Population Membrane Permeable-Phenotype (%): 1%
  Population Mitochondria Different-Phenotype (%): 2%
  Population Mitotic Cells (%): 61%
  Population Normal (%): 96%
  Population Pyknosed Nuclei (%): 13%
  Population Tubulin-Different-Phenotype (%): 47%
  Total Cell Count: 135
[2]
  Population Apoptotic (%): 42%
  Population Fragmented Nuclei (%): 30%
  Population Healthy Nuclei (%): 40%
  Population Membrane Permeable-Phenotype (%): 5%
  Population Mitochondria Different-Phenotype (%): 10%
  Population Mitotic Cells (%): 57%
  Population Pyknosed Nuclei (%): 30%
  Population Tubulin-Different-Phenotype (%): 63%
  Total Cell Count: 155
[3]
  Population Apoptotic (%): 40%
  Population Fragmented Nuclei (%): 9%
  Population Healthy Nuclei (%): 69%
  Population Hoechst High Intensity Objects (%): 8%
  Population Membrane Permeable-Phenotype (%): 1%
  Population Mitochondria Different-Phenotype (%): 17%
  Population Mitotic Cells (%): 60%
  Population Normal (%): 91%
  Population Pyknosed Nuclei (%): 20%
  Population Tubulin-Different-Phenotype (%): 87%
  Total Cell Count: 157
[4]
  Population Fragmented Nuclei (%): 32%
  Population Healthy Nuclei (%): 42%
  Population Hoechst High Intensity Objects (%): 5%
  Population Membrane Permeable-Phenotype (%): 15%
  Population Mitochondria Different-Phenotype (%): 20%
  Population Mitotic Cells (%): 59%
  Population Normal (%): 94%
  Population Pyknosed Nuclei (%): 24%
  Population Tubulin-Different-Phenotype (%): 94%
  Total Cell Count: 96
[5]
  Population Apoptotic (%): 50%
  Population Fragmented Nuclei (%): 16%
  Population Healthy Nuclei (%): 65%
  Population Hoechst High Intensity Objects (%): 1%
  Population Membrane Permeable-Phenotype (%): 3%
  Population Mitochondria Different-Phenotype (%): 2%
  Population Mitotic Cells (%): 50%
  Population Normal (%): 98%
  Population Pyknosed Nuclei (%): 18%
  Population Tubulin-Different-Phenotype (%): 34%
  Total Cell Count: 134
[6]
  Population Apoptotic (%): 47%
  Population Fragmented Nuclei (%): 30%
  Population Healthy Nuclei (%): 45%
  Population Hoechst High Intensity Objects (%): 6%
  Population Membrane Permeable-Phenotype (%): 7%
  Population Mitochondria Different-Phenotype (%): 7%
  Population Mitotic Cells (%): 52%
  Population Normal (%): 93%
  Population Pyknosed Nuclei (%): 24%
  Population Tubulin-Different-Phenotype (%): 60%
  Total Cell Count: 150
[7]
  Population Apoptotic (%): 40%
  Population Fragmented Nuclei (%): 13%
  Population Healthy Nuclei (%): 66%
  Population Hoechst High Intensity Objects (%): 6%
  Population Membrane Permeable-Phenotype (%): 1%
  Population Mitochondria Different-Phenotype (%): 30%
  Population Mitotic Cells (%): 59%
  Population Normal (%): 93%
  Population Pyknosed Nuclei (%): 19%
  Population Tubulin-Different-Phenotype (%): 86%
  Total Cell Count: 148
[8]
  Population Apoptotic (%): 19%
  Population Fragmented Nuclei (%): 38%
  Population Healthy Nuclei (%): 40%
  Population Membrane Permeable-Phenotype (%): 15%
  Population Mitochondria Different-Phenotype (%): 12%
  Population Mitotic Cells (%): 80%
  Population Pyknosed Nuclei (%): 21%
  Population Tubulin-Different-Phenotype (%): 79%
  Total Cell Count: 104
[9]
  Population Apoptotic (%): 28%
  Population Fragmented Nuclei (%): 13%
  Population Healthy Nuclei (%): 56%
  Population Hoechst High Intensity Objects (%): 3%
  Population Membrane Permeable-Phenotype (%): 1%
  Population Mitochondria Different-Phenotype (%): 15%
  Population Mitotic Cells (%): 71%
  Population Normal (%): 96%
  Population Pyknosed Nuclei (%): 30%
  Population Tubulin-Different-Phenotype (%): 61%
  Total Cell Count: 132
[10]
  Population Apoptotic (%): 52%
  Population Fragmented Nuclei (%): 31%
  Population Healthy Nuclei (%): 41%
  Population Hoechst High Intensity Objects (%): 7%
  Population Membrane Permeable-Phenotype (%): 5%
  Population Mitochondria Different-Phenotype (%): 9%
  Population Mitotic Cells (%): 47%
  Population Normal (%): 92%
  Population Pyknosed Nuclei (%): 27%
  Population Tubulin-Different-Phenotype (%): 54%
  Total Cell Count: 143
[11]
  Population Apoptotic (%): 67%
  Population Fragmented Nuclei (%): 21%
  Population Healthy Nuclei (%): 54%
  Population Hoechst High Intensity Objects (%): 6%
  Population Membrane Permeable-Phenotype (%): 0%
  Population Mitochondria Different-Phenotype (%): 47%
  Population Mitotic Cells (%): 32%
  Population Normal (%): 93%
  Population Pyknosed Nuclei (%): 24%
  Population Tubulin-Different-Phenotype (%): 76%
  Total Cell Count: 162
[12]
  Population Apoptotic (%): 37%
  Population Fragmented Nuclei (%): 33%
  Population Healthy Nuclei (%): 33%
  Population Hoechst High Intensity Objects (%): 3%
  Population Membrane Permeable-Phenotype (%): 18%
  Population Mitochondria Different-Phenotype (%): 15%
  Population Mitotic Cells (%): 62%
  Population Normal (%): 96%
  Population Pyknosed Nuclei (%): 33%
  Population Tubulin-Different-Phenotype (%): 84%
  Total Cell Count: 99
